According to paper PMC4303578 (Chemical Science, 2014):

Tested on: His6–FzmG
Assay: O2 consumption, Hansatech O2 electrode
Format: biochemical
Settings: alpha-KG 1 mM (saturating), Fe(II)
Procedure, shortened: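 Apparent steady-state kinetics by Clark-type O2 electrode. Phosphonic acid substrate concentration varied; α-KG held at 1 mM (saturating). Enzyme held constant at 3.7 μM for most substrates and 9.25 μM for one. Reactions were started by adding enzyme. Initial O2-consumption rates were measured in triplicate. Km was taken from nonlinear Michaelis–Menten regression.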

| Km (9.25 μM enzyme) | SMILES | Km (3.7 μM enzyme) |
| --- | --- | --- |
|  | O=P(O)(O)CCO [2-HEP] | 210 ± 40 µM |
|  | COC(=O)CP(=O)(O)O [Me-PnA] | 80 ± 20 µM |
|  | O=CCP(=O)(O)O [PnAA] | 800 ± 300 µM |
| 8000 ± 1000 µM | O=C(O)CP(=O)(O)O [PnA] |  |
